“And” between values parts separate entries of the source, which are not always exact repeats. Equal values may be shown once.
Test system: U2OS
Assay: Multiplex assay against U2OS
Type: toxicity, cell-based
Details: human
Outline: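 Hoechst33342, BioTracker Green Microtubule Cytoskeleton Dye, MitoTracker Red and Annexin V Alexa Fluor 680 were added to live cells at seeding, and imaging on a CQ1 microscope at 37°C and 5% CO2 followed compound addition. Gating by CellPathfinder machine learning separated cells into Hoechst high-intensity objects or normal cells, then normal cells into healthy, pyknosed or fragmented nuclei, then pyknosed cells into mitotic or apoptotic. Per cents of healthy-nucleus cells are reported for the tubulin, mitochondrial-mass and membrane-permeability phenotypes.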

[1] = 12 h, 1 µM, compound concentration 1 uM
[2] = 12 h, 10 µM, compound concentration 10 uM
[3] = 24 h, 1 µM, compound concentration 1 uM
[4] = 24 h, 10 µM, compound concentration 10 uM
[5] = 48 h, 1 µM, compound concentration 1 uM
[6] = 48 h, 10 µM, compound concentration 10 uM

Cl.Cl.OCCOCCN1CCN(C(c2ccccc2)c2ccc(Cl)cc2)CC1 (stereo not given) [HYDROXYZINE HYDROCHLORIDE]
Population Apoptotic (%) [1]: 60% and 80%
Population Fragmented Nuclei (%) [1]: 29% and 13%
Population Healthy Nuclei (%) [1]: 61% and 78%
Population Hoechst High Intensity Objects (%) [1]: 0% and 1%
Population Membrane Permeable-Phenotype (%) [1]: 11% and 9%
Population Mitochondria Different-Phenotype (%) [1]: 4% and 6%
Population Mitotic Cells (%) [1]: 40% and 20%
Population Normal (%) [1]: 99% and 98%
Population Pyknosed Nuclei (%) [1]: 9% and 7%
Population Tubulin-Different-Phenotype (%) [1]: 7% and 8%
Total Cell Count [1]: 208 and 139
Population Apoptotic (%) [2]: 58% and 88%
Population Fragmented Nuclei (%) [2]: 20% and 26%
Population Healthy Nuclei (%) [2]: 66%
Population Hoechst High Intensity Objects (%) [2]: 1% and 2%
Population Membrane Permeable-Phenotype (%) [2]: 9% and 5%
Population Mitochondria Different-Phenotype (%) [2]: 10% and 7%
Population Normal (%) [2]: 98% and 97%
Population Pyknosed Nuclei (%) [2]: 13% and 6%
Population Tubulin-Different-Phenotype (%) [2]: 6% and 7%
Total Cell Count [2]: 316 and 141
Population Apoptotic (%) [3]: 96% and 77%
Population Fragmented Nuclei (%) [3]: 25% and 9%
Population Healthy Nuclei (%) [3]: 63% and 77%
Population Hoechst High Intensity Objects (%) [3]: 1% and 2%
Population Membrane Permeable-Phenotype (%) [3]: 8% and 5%
Population Mitochondria Different-Phenotype (%) [3]: 4% and 1%
Population Normal (%) [3]: 98% and 97%
Population Pyknosed Nuclei (%) [3]: 10% and 12%
Population Tubulin-Different-Phenotype (%) [3]: 7% and 1%
Total Cell Count [3]: 232 and 148
Population Apoptotic (%) [4]: 73% and 61%
Population Fragmented Nuclei (%) [4]: 23% and 31%
Population Healthy Nuclei (%) [4]: 63% and 60%
Population Hoechst High Intensity Objects (%) [4]: 2%
Population Membrane Permeable-Phenotype (%) [4]: 10% and 12%
Population Mitochondria Different-Phenotype (%) [4]: 8% and 13%
Population Mitotic Cells (%) [4]: 26% and 38%
Population Normal (%) [4]: 97%
Population Pyknosed Nuclei (%) [4]: 12% and 7%
Population Tubulin-Different-Phenotype (%) [4]: 4% and 9%
Total Cell Count [4]: 359 and 168
Population Apoptotic (%) [5]: 89% and 90%
Population Fragmented Nuclei (%) [5]: 24% and 14%
Population Healthy Nuclei (%) [5]: 62% and 76%
Population Hoechst High Intensity Objects (%) [5]: 2%
Population Membrane Permeable-Phenotype (%) [5]: 4% and 5%
Population Mitochondria Different-Phenotype (%) [5]: 3%
Population Mitotic Cells (%) [5]: 10%
Population Normal (%) [5]: 97%
Population Pyknosed Nuclei (%) [5]: 13% and 8%
Population Tubulin-Different-Phenotype (%) [5]: 4% and 0%
Total Cell Count [5]: 300 and 230
Population Apoptotic (%) [6]: 83%
Population Fragmented Nuclei (%) [6]: 17% and 27%
Population Healthy Nuclei (%) [6]: 68% and 64%
Population Hoechst High Intensity Objects (%) [6]: 2% and 5%
Population Membrane Permeable-Phenotype (%) [6]: 8% and 10%
Population Mitochondria Different-Phenotype (%) [6]: 6% and 5%
Population Mitotic Cells (%) [6]: 16%
Population Normal (%) [6]: 97% and 94%
Population Pyknosed Nuclei (%) [6]: 13% and 8%
Population Tubulin-Different-Phenotype (%) [6]: 4% and 5%
Total Cell Count [6]: 456 and 231

CCCCC1=NC2(CCCC2)C(=O)N1Cc1ccc(-c2ccccc2-c2nnn[nH]2)cc1 [IRBESARTAN]
Population Apoptotic (%) [1]: 83% and 77%
Population Fragmented Nuclei (%) [1]: 25% and 9%
Population Healthy Nuclei (%) [1]: 66% and 82%
Population Hoechst High Intensity Objects (%) [1]: 2% and 0%
Population Membrane Permeable-Phenotype (%) [1]: 5% and 11%
Population Mitochondria Different-Phenotype (%) [1]: 1%
Population Mitotic Cells (%) [1]: 16% and 22%
Population Normal (%) [1]: 97% and 99%
Population Pyknosed Nuclei (%) [1]: 7%
Population Tubulin-Different-Phenotype (%) [1]: 1% and 8%
Total Cell Count [1]: 233 and 124
Population Apoptotic (%) [2]: 91% and 100%
Population Fragmented Nuclei (%) [2]: 22% and 18%
Population Healthy Nuclei (%) [2]: 68% and 74%
Population Hoechst High Intensity Objects (%) [2]: 2% and 0%
Population Membrane Permeable-Phenotype (%) [2]: 4% and 8%
Population Mitochondria Different-Phenotype (%) [2]: 3% and 6%
Population Mitotic Cells (%) [2]: 8% and 0%
Population Normal (%) [2]: 97% and 100%
Population Pyknosed Nuclei (%) [2]: 9% and 8%
Population Tubulin-Different-Phenotype (%) [2]: 2% and 8%
Total Cell Count [2]: 254 and 100
Population Apoptotic (%) [3]: 70% and 66%
Population Fragmented Nuclei (%) [3]: 23% and 12%
Population Healthy Nuclei (%) [3]: 69% and 76%
Population Hoechst High Intensity Objects (%) [3]: 3% and 2%
Population Membrane Permeable-Phenotype (%) [3]: 6% and 9%
Population Mitochondria Different-Phenotype (%) [3]: 3% and 2%
Population Mitotic Cells (%) [3]: 29% and 33%
Population Normal (%) [3]: 96% and 97%
Population Pyknosed Nuclei (%) [3]: 7% and 10%
Population Tubulin-Different-Phenotype (%) [3]: 3% and 4%
Total Cell Count [3]: 241 and 142
Population Apoptotic (%) [4]: 96% and 91%
Population Fragmented Nuclei (%) [4]: 18%
Population Healthy Nuclei (%) [4]: 73% and 72%
Population Hoechst High Intensity Objects (%) [4]: 2% and 0%
Population Membrane Permeable-Phenotype (%) [4]: 6% and 7%
Population Mitochondria Different-Phenotype (%) [4]: 3%
Population Mitotic Cells (%) [4]: 4% and 8%
Population Normal (%) [4]: 97% and 99%
Population Pyknosed Nuclei (%) [4]: 8%
Population Tubulin-Different-Phenotype (%) [4]: 4% and 3%
Total Cell Count [4]: 301 and 135
Population Apoptotic (%) [5]: 97% and 94%
Population Fragmented Nuclei (%) [5]: 18% and 14%
Population Healthy Nuclei (%) [5]: 71% and 76%
Population Hoechst High Intensity Objects (%) [5]: 2% and 4%
Population Membrane Permeable-Phenotype (%) [5]: 5% and 6%
Population Mitochondria Different-Phenotype (%) [5]: 2% and 1%
Population Mitotic Cells (%) [5]: 2% and 5%
Population Normal (%) [5]: 97% and 95%
Population Pyknosed Nuclei (%) [5]: 10% and 9%
Population Tubulin-Different-Phenotype (%) [5]: 2%
Total Cell Count [5]: 357 and 198
Population Apoptotic (%) [6]: 89% and 94%
Population Fragmented Nuclei (%) [6]: 14% and 16%
Population Healthy Nuclei (%) [6]: 75% and 72%
Population Hoechst High Intensity Objects (%) [6]: 3% and 4%
Population Membrane Permeable-Phenotype (%) [6]: 7% and 9%
Population Mitochondria Different-Phenotype (%) [6]: 3% and 7%
Population Mitotic Cells (%) [6]: 10% and 5%
Population Normal (%) [6]: 96% and 95%
Population Pyknosed Nuclei (%) [6]: 9% and 10%
Population Tubulin-Different-Phenotype (%) [6]: 3% and 7%
Total Cell Count [6]: 419 and 175

Reference: ChEMBL document CHEMBL5724801, “EUbOPEN Chemogenomics Library - Multiplex” (2024)
